Consider three compounds from paper PMC10691213 (Proceedings of the National Academy of Sciences of the …, 2023).

Experiment [1] deals with HEK293T cells. In kind it is cell-based, human. As to conditions: 500 nM anisomycin 1 h. In short, it runs like this: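 HEK293T cells were transiently transfected (polyethyleneimine) with FLAG-MLXIPL or TACC1 plasmid. Where indicated, cells were pre-treated with 50 μM SB203580 for 1 h at 37 °C, then given 500 nM anisomycin or 0.001% DMSO vehicle for 1 h at 37 °C. Lysates were clarified and equal protein (BCA) resolved on 5% gels with […] Phos-tag plus 50 μM MnCl2, or by standard SDS-PAGE, then immunoblotted.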

Experiment [2] has as its system HEK293T cells. Nature of the experiment: MS analysis of TACC1 / MLXIPL phosphopeptides isolated from HEK293T cells. As to conditions: serum-starved, 500 nM trametinib pre-treatment 1 h, EGF 5 min. In kind it is cell-based, human.

Structures are written as SMILES.

For `COc1ccc(C[C@H]2NC[C@H](O)[C@H]2OC(C)=O)cc1` [Anisomycin, anisomycin], in experiment [1], the “phosphorylation of TACC1 (mobility shift)” value is “did not induce phosphorylation”.

On to `C[S+]([O-])c1ccc(-c2nc(-c3ccncc3)c(-c3ccc(F)cc3)[nH]2)cc1` (stereo not drawn) [SB203580], for which the “anisomycin-induced MLXIPL phosphorylation (mobility shift)” value in experiment [1] (50 μM SB203580 pre-treatment 1 h) was “partly dependent on p38α/β”.

Regarding `CC(=O)Nc1cccc(-n2c(=O)n(C3CC3)c(=O)c3c(Nc4ccc(I)cc4F)n(C)c(=O)c(C)c32)c1` [trametinib], the “EGF-stimulated TACC1 Ser231 phosphorylation” value in experiment [2] is listed as “blocked”.
